How the values were obtained:
CAPAN-1 [1] = experiment: Antiproliferative activity against KRAS-dependent human Capan1 cells after 48 hrs by CCK8 assay; settings: CAPAN-1, 48 h
CAPAN-1 [2] = experiment: Induction of apoptosis in KRAS-dependent human Capan1 cells at 50 uM incubated for 48 hrs by Annexin-V FITC/propidium iodide staining-based flow cytometry (reference value: 3.51%); assay type: functional
In short: (§1)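 Capan-1 cells were exposed to compound for 48 h, with 0.1% DMSO as the vehicle control. The read-out is the percentage of apoptotic cells. Compounds were tested at 10, 25 or 50 μM.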

CAPAN-1 [3] = experiment: Induction of apoptosis in KRAS-dependent human Capan1 cells at 25 uM incubated for 48 hrs by Annexin-V FITC/propidium iodide staining-based flow cytometry (reference value: 3.51%); assay type: functional; in short: as §1
CAPAN-1 [4] = experiment: Induction of apoptosis in KRAS-dependent human Capan1 cells after 48 hrs by Annexin-V FITC/propidium iodide staining-based flow cytometry; assay type: functional, cell-based; in short: as §1
CAPAN-1 [5] = experiment: Induction of apoptosis in KRAS-dependent human Capan1 cells at 10 uM incubated for 48 hrs by Annexin-V FITC/propidium iodide staining-based flow cytometry (reference value: 3.51%); assay type: functional; in short: as §1

Row | Compound | IC50 (CAPAN-1 [1]) | also measured
1 | O=C1c2cc(F)ccc2N(CC2CCCC2)C(c2ccccc2F)N1C1CCN(CCCn2ccnc2-c2ccccc2)CC1 (stereo not drawn) | 12.4 µM | 
2 | Cc1ccc(-n2nc3c(=O)n(CCCC(=O)NCC(C)c4ccccc4)nc(C)c3c2C)cc1 (stereo not drawn) | 48 µM | Activity (CAPAN-1 [2]): 20.5%
3 | O=C1c2cc(F)ccc2NC(c2ccccc2F)N1C1CCN(CCCn2ccnc2-c2ccccc2)CC1 (stereo not drawn) | 33 µM | 
4 | Cc1ccc2c(c1)C(=O)N(C1CCN(CCCn3ccnc3-c3ccccc3)CC1)C(c1ccccc1F)N2 (stereo not drawn) | 42 µM | 
5 | CN1c2ccc(F)cc2C(=O)N(C2CCN(CCCn3ccnc3-c3ccccc3)CC2)C1c1ccccc1F (stereo not drawn) | 47 µM | 
6 | COc1ccc2c(c1)NC(c1ccccc1F)N(CCOc1ccc(-c3nc4ccccc4n3Cc3ccncc3)cc1)C2=O (stereo not drawn) | > 100 µM | 
7 | O=C1c2ccc(Cl)cc2NC(c2ccccc2F)N1CCOc1ccc(-c2nc3ccccc3n2Cc2ccncc2)cc1 (stereo not drawn) | > 100 µM | 
8 | O=C1c2ccccc2NC(c2ccccn2)N1c1ccc(OCCn2ccnc2-c2ccccc2)cc1 (stereo not drawn) | 52 µM | 
9 | O=C1c2ccccc2NC(c2ccccc2F)N1CCOc1ccc(-c2nc3ccccc3n2Cc2ccncc2)cc1 (stereo not drawn) | > 100 µM | 
10 | O=C1c2cc(F)ccc2N(CC2CCC2)C(c2ccccc2F)N1C1CCN(CCCn2ccnc2-c2ccccc2)CC1 (stereo not drawn) | 11.6 µM | 
11 | O=C1c2ccccc2NC(c2ccccc2F)N1c1ccc(OCCn2c(-c3ccccc3)nc3ccccc32)cc1 (stereo not drawn) | > 100 µM | 
12 | Cc1nc2ccccc2n1CCOc1ccc(N2C(=O)c3ccccc3NC2c2ccccc2F)cc1 (stereo not drawn) | > 100 µM | 
13 | O=C1c2ccccc2NC(c2ccccn2)N1c1ccc(OCCn2c(-c3ccccc3)nc3ccccc32)cc1 (stereo not drawn) | > 100 µM | 
14 | Cc1ccc2c(c1)C(=O)N(CCOc1ccc(-c3nc4ccccc4n3Cc3ccncc3)cc1)C(c1ccccc1F)N2 (stereo not drawn) | > 100 µM | 
15 | O=C1c2cc(F)ccc2N(CC2CCCCC2)C(c2ccccc2F)N1C1CCN(CCCn2ccnc2-c2ccccc2)CC1 (stereo not drawn) | 54.6 µM | 
16 | O=C1c2cc(F)ccc2N(CC2CC2)C(c2ccccc2F)N1C1CCN(CCCn2ccnc2-c2ccccc2)CC1 (stereo not drawn) | 8.8 µM | Activity (CAPAN-1 [3]): 36.4%; Activity (CAPAN-1 [4]): Dose-dependent effect; Activity (CAPAN-1 [5]): 17.95%
17 | COc1ccc2c(c1)NC(c1ccccc1F)N(C1CCN(CCCn3ccnc3-c3ccccc3)CC1)C2=O (stereo not drawn) | 82 µM | 
18 | O=C1c2ccccc2NC(c2ccccc2F)N1C1CCN(CCCn2ccnc2-c2ccccc2)CC1 (stereo not drawn) | 34 µM | 
19 | O=C1c2cc(F)ccc2NC(c2ccccc2F)N1CCOc1ccc(-c2nc3ccccc3n2Cc2ccncc2)cc1 (stereo not drawn) | > 100 µM | 
20 | O=C1c2ccc(F)cc2NC(c2ccccc2F)N1CCOc1ccc(-c2nc3ccccc3n2Cc2ccncc2)cc1 (stereo not drawn) | > 100 µM | 
21 | O=C1c2ccc(F)cc2NC(c2ccccc2F)N1C1CCN(CCCn2ccnc2-c2ccccc2)CC1 (stereo not drawn) | 35 µM | 
22 | O=C1c2ccccc2NC(c2ccccc2F)N1c1ccc(OCCn2ccnc2)cc1 (stereo not drawn) | > 100 µM | 
23 | O=C1c2ccccc2NC(c2ccccc2F)N1c1ccc(OCCn2ccnc2-c2ccccc2)cc1 (stereo not drawn) | > 100 µM | 
24 | Cc1nccn1CCOc1ccc(N2C(=O)c3ccccc3NC2c2ccccn2)cc1 (stereo not drawn) | > 100 µM | 
25 | Cc1ccc2c(c1)NC(c1ccccc1F)N(C1CCN(CCCn3ccnc3-c3ccccc3)CC1)C2=O (stereo not drawn) | 78 µM | 
26 | O=C1c2ccccc2NC(c2ccccn2)N1c1ccc(OCCn2ccnc2)cc1 (stereo not drawn) | > 100 µM | 
27 | COc1ccc2c(c1)C(=O)N(C1CCN(CCCn3ccnc3-c3ccccc3)CC1)C(c1ccccc1F)N2 (stereo not drawn) | 74 µM | 
28 | Cc1nccn1CCOc1ccc(N2C(=O)c3ccccc3NC2c2ccccc2F)cc1 (stereo not drawn) | > 100 µM | 
29 | O=C1c2cc(Cl)ccc2NC(c2ccccc2F)N1CCOc1ccc(-c2nc3ccccc3n2Cc2ccncc2)cc1 (stereo not drawn) | > 100 µM | 

Reference: ChEMBL document CHEMBL4033798, “Discovery of Novel KRAS-PDEδ Inhibitors by Fragment-Based Drug Design” (J Med Chem, 2018)
